# Assay outcomes (PubChem BioAssay)
# A selection: hits, their analogues and other compounds. The true share with any hit is near 3.1%.
# Cneo AK release = causes C. neoformans cell lysis; adenylate kinase release luminescence, 4 h; normalised: neutral wells 0, clomiphene wells 100; lysis activity, % at 15 µM; actives 0.2% (n = 360,000); AID 651654;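 active = mean lysis activity across replicates of at least 80%, whatever share of replicates individually reach that level; inactive = mean lysis activity below 80%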
#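 Assay system: log-phase C. neoformans yeast / Quantity: yeast cell density of 5 × 10^6 cells/mL / Medium: fresh YPD growth medium / Compound: single dose / Timing: static 4 h at 37 °C with compound, 1 h detection / Measured by: adenylate kinase release luminescence / Read-out: lysis from increased AK signal / Benchmarks: Clomiphene as positive lysis control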
# CFTR F508del cor = CFTR F508del correction in bronchial cells | actives 0.36% (n = 350,000) | CFBE cells, YFP halide quenching; stimulated with forskolin plus potentiator P3; % fluorescence drop versus neutral controls | activity (quench increase), % at 7.58 µM;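 active = mean added fluorescence quench of at least 8% versus neutral control, with both replicates also reaching 8%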;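 note: cells transiently co-express mutant CFTR-F508del with the halide-sensitive YFP; corrector assay measuring rescue of mutant channel to the surface after 24 h compound exposure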
# INS-1E GSIS act = primary screen for activators of insulin secretion dependent on glucose, INS-1E cells, GLuc reporter luminescence; activation, % at 16.6 µM; INS-1E GLuc reporter insulin secretion, 2-3 h; actives 0.61% (n = 370,000);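 active = lowest replicate activation of at least 40%, so every replicate reaches that level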;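 note: 0% = median of neutral control wells and 100% = median of IBMX positive control wells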
# miR122 inh = miR-122 inhibition in Huh7 cells. Huh7 miR-122 Renilla luciferase sensor, 48 h; neutral wells = 0, positive control = 100. activation (reporter increase), % at 12.5 µM. actives 0.3% (n = 340,000). AID 602342;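 active = mean replicate activation score at least 90 and every replicate individually at or above 90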;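 note: higher luciferase means less miR-122 activity so hits act as miR-122 inhibitors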
# HIV Env fusion = HIV envelope-mediated fusion inhibition | HeLa-JRFL Env/CEM21 cell fusion, luciferase | actives 1.1% (n = 360,000) | inhibition, % at 12.3 µM | AID 651610;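 active = mean replicate inhibition score of at least 50 and every replicate individually at or above 50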;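 note: 0% = plate neutral controls and 100% = maraviroc near 300 nM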
# Ecoli rRNA inh = selective bacterial rRNA inhibition in E. coli | E. coli WT GFP vs humanized-ribosome RFP mutants, fluorescence, 24 h; hits give low values; DMSO median 0, no signal -100 | GFP signal change (wild-type ribosome), % (concentration not given with the values) | actives 1.6% (n = 350,000) | AID 720706;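 active = significant combined selectivity score with lowered wild-type GFP, culture density cut under 30%, mutant RFP and density less affected; inactive = any of these conditions unmet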
# * marks the source's active call; other numbers are inactive results; ? = inconclusive; . = no result given; [ ] = dose if it differs, or a comment.
SMILES,Cneo AK release,CFTR F508del cor,INS-1E GSIS act,miR122 inh,HIV Env fusion,Ecoli rRNA inh
Cc1noc(C)c1CSCC(=O)Nc1nc(-c2ccc(F)c(F)c2)cs1,-1,-5,-20,.,61*,-21
CCCN(C)C[C@@H]1Oc2ncc(C#CCOC)cc2C(=O)N([C@@H](C)CO)C[C@@H]1C,-3,0,19,-4[16.7 µM],5[16.7 µM],8
COc1ccc(/C=C/c2cc(-c3ccc(C)cc3)o[n+]2C)cc1,3,.,-25,-17,134*,.
COc1ccc(C(=O)/C(C#N)=N/Nc2ccccc2[N+](=O)[O-])cc1,.,.,62*,.,28,6
O=C(Nc1ccc(Cl)cc1)N(Cc1cccs1)Cc1cccs1,-6,.,.,5,.,.
COc1ccccc1C(=O)Nc1ccc2c(c1)C(=O)N(C)[C@@H]1CC[C@@H](CC(=O)NCc3ccc(Cl)c(Cl)c3)O[C@@H]1CO2,2,3,-4,-6[16.7 µM],.,-4
COc1ccc2c3c([nH]c2c1)[C@H](CO)N(Cc1ccncc1)CC31CN(Cc2ccc(-c3ccccn3)cc2)C1,.,4,0,.,.,-7
O=C(CSc1nc2[nH]ncc2c(=O)[nH]1)Nc1nccs1,.,0,0,.,6,18
Cc1cc(C)cc(Cn2c3ccc(NC(=S)NCc4ccccc4F)cc3c(=O)n2C)c1,-2,-8,56*,?,16,4
COc1ccc(C(=O)Nc2ccc(N3CCOCC3)cc2)cc1S(=O)(=O)N1CCCC1,0,7,-2,-2,6,-5
C=C(C)C1Cc2c(C)nn(-c3cccc4cccnc34)c2C1 (centres undefined),6,1,51*,-2,4,-6
CCOc1nc(NC(=O)NS(=O)(=O)c2cccc(Cl)c2)nc(-c2ccccc2)n1,7,.,71*,-1,13,12
COc1ccc(NC(=O)N(C)C[C@H]2Oc3c(cccc3N(C)C)C(=O)N([C@H](C)CO)C[C@H]2C)cc1,5,8.1*,0,8[16.7 µM],-1[16.7 µM],-2
COc1ccc2[nH]c(=O)c(CN(Cc3ccco3)C(c3nnnn3Cc3ccccc3)C(C)C)cc2c1 (centres undefined),.,.,-21,13,54*,-4
Cc1ccc(S(=O)(=O)N(C)C)cc1NC(=O)C(C)N(C)CCOc1ccc(Cl)cc1 (centres undefined),0,-3,-18,.,69*,-9
COC(=O)c1c(-c2ccsc2)sc2ccc(-c3cc(OC)c(OC)c(OC)c3)cc12,-1,4,3,.,59*,9
CC(=O)N1CC(=O)N2[C@H](CO)[C@@H](c3ccc(-c4ccccc4)cc3)[C@@H]2C1,.,.,2,.,.,4
COc1cc(/C=C/C(=O)OCC(=O)NC(=O)C2COc3ccccc3O2)ccc1OC(F)F (centres undefined),0,3,45*,0,.,8
Cc1noc(C)c1NC(=O)N(C)C[C@@H]1Oc2ccc(NS(=O)(=O)c3cn(C)cn3)cc2CC(=O)N([C@H](C)CO)C[C@H]1C,103*,-1,22,37[16.7 µM],-20[16.7 µM],2
O=C(N(Cc1ccccc1)c1ccccn1)C12CC3CC(CC(C3)C1)C2,-1,.,.,4,122*,.
C[C@@H]1CN([C@H](C)CO)C(=O)c2cc(NC(=O)NC3CCCCC3)ccc2O[C@@H]1CN(C)S(=O)(=O)c1ccc(F)cc1,41,-2,-4,52[16.7 µM],.,-2
CN1CCN(c2nc(N3CCN(c4ccccc4)CC3)ncc2F)CC1,.,.,-6,.,5,.
OCCNc1nc(-c2ccccc2)c2cc(Br)ccc2n1,0,1,59*,2,4,-6
O=C(C[C@@H]1C=C[C@@H](NC(=O)Nc2ccc3c(c2)OCO3)[C@H](CO)O1)NCc1ccc(F)cc1,5,-2,-11,.,59*[16.7 µM],1
CN1CC(=O)N2[C@H]3c4ccccc4OC[C@@H]3[C@H](c3ccccc3)[C@]2(C)C1=O,-6,1,9,10,-1,2
C[C@@H]1CN([C@@H](C)CO)C(=O)c2cccc(NS(=O)(=O)c3cn(C)cn3)c2O[C@H]1CN(C)Cc1ccc(-c2ccccc2)cc1,52,3,0,3[16.7 µM],.,-1
COc1cccc(OC)c1C(=O)OCC(=O)N(C)c1ccccc1,-3,-1,13,-5,24,0
CC(C)CC#Cc1cnc2c(c1)C(=O)N([C@@H](C)CO)C[C@@H](C)[C@@H](CN(C)C(=O)c1cccc(F)c1)O2,101*,0,3,4[16.7 µM],-2[16.7 µM],1
